In one test the test system is L6. Nature of the test: Cytotoxicity against rat L6 cells. Type of test: cell-based. The method, boiled down: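 L-6 rat skeletal myoblast cell line; cytotoxicity values reported in µM.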
Another test deals with Plasmodium falciparum. Kind of test: Antiplasmodial activity against Plasmodium falciparum in human red blood cells after 4 hrs. The test is classed as functional, organism-based.
Test [1] concerns the target T1, Falcipain 2 (Plasmodium falciparum) (UniProt Q9N6S8).
T1 sequence (whole entry): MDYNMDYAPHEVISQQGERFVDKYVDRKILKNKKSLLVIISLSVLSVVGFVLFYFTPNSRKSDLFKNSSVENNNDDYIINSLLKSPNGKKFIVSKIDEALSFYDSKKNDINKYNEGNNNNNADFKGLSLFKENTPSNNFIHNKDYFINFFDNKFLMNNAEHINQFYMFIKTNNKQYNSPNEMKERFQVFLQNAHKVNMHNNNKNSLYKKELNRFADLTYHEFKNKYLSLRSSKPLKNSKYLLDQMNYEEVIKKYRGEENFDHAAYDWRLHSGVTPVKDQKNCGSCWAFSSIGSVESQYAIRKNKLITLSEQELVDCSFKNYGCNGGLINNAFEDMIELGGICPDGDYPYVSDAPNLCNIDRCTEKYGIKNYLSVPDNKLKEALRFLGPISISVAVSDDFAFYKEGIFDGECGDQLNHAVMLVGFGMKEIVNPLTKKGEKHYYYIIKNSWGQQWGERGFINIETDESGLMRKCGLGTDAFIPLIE
Kind of test: Inhibition of Plasmodium falciparum recombinant cysteine protease falcipain-2.

Active and inactive are the calls of the source. No cut-off for these calls is given here.

Turning to `COc1cccc2c(-c3cc(CCCOC(=O)N([C@@H](Cc4ccc(OCc5ccc(C(=O)c6ccccc6)cc5)cc4)C(=O)O)S(=O)(=O)c4cccc5c(N(C)C)cccc45)c4c(c3O)[C@@H](C)N[C@H](C)C4)c(C)cc(OC)c12`, the values for the IC50 in the test with L6 and in the test on Plasmodium falciparum were 69.5 µM and 0.96 µM, respectively.
As to `COC(=O)/C=C/c1cc(-c2c(C)cc(OC)c3c(OC)cccc23)c(OCc2ccccc2)c2c1C[C@@H](C)N(Cc1ccccc1)[C@@H]2C`, the IC50 in the test on L6 was above 140 µM; in the test with Plasmodium falciparum, 0.19 µM.
The like results for `COc1cccc2c(-c3cc(CNCCCCCCNS(=O)(=O)c4cccc5c(N(C)C)cccc45)c4c(c3OCc3ccccc3)[C@@H](C)N(Cc3ccccc3)[C@H](C)C4)c(C)cc(OC)c12` were, in that order, 2.5 µM and 0.045 µM.
As to `COc1cc([C@@H]2c3cc4c(cc3[C@H](O)[C@H]3COC(=O)[C@H]23)OCO4)cc(OC)c1OC` [PODOFILOX], half-maximal inhibition with L6 (IC50) was put at 0.007 µM.
In the case of `COc1cccc2c(-c3cc(CCCO)c4c(c3O)[C@@H](C)N[C@H](C)C4)c(C)cc(OC)c12`, the figures for the IC50 in the test on L6 and in the test with Plasmodium falciparum were 99 µM and 2.42 µM, respectively.
`COc1cccc2c(-c3cc(CNCCCCCCNS(=O)(=O)c4cccc5c(N(C)C)cccc45)c4c(c3O)[C@@H](C)N[C@H](C)C4)c(C)cc(OC)c12`: the figures for the concentration for half-maximal inhibition (IC50) in the test on L6 and with Plasmodium falciparum were 16.5 µM and 0.602 µM, respectively.
As to `COc1cccc2c(-c3ccc4c(c3O)[C@@H](C)N[C@H](C)C4)c(C)cc(OC)c12` [DIONCOPHYLLINE A], the results for the IC50 with L6 and with Plasmodium falciparum were 29.1 µM and 0.381 µM, respectively. In addition, the result in test [1] was inactive.

What is called IC50 is the concentration that gives 50% inhibition.

The values above are taken from ChEMBL document CHEMBL1138319, “Synthesis and pharmacological evaluation of fluorescent and photoactivatable analogues of antiplasmodial naphthylisoquinolines” (J Med Chem, 2007).
